Assay results of several laboratories.
Each line is one published result; the experiments were not run side by side.
rep main protease: Replicase polyprotein 1ab, main protease (rep, Severe acute respiratory syndrome coronavirus 2, UniProt P0DTD1)
rep methyltransferase: Replicase polyprotein 1ab, methyltransferase (rep, Severe acute respiratory syndrome coronavirus 2, UniProt P0DTD1)

Compound	target	test	conditions	measurement	result
O=C(O[C@@H]1Cc2c(O)cc(O)cc2O[C@@H]1c1ccc(O)c(O)c1)c1cc(O)c(O)c(O)c1	rep main protease	enzyme activity, inhibitor	with preincubation	IC50	< 10 µM
C[C@@H]1CCO[C@H]2Cn3cc(C(=O)NCc4ccc(F)cc4F)c(=O)c(O)c3C(=O)N12	rep main protease	enzyme activity, inhibitor		IC50	49.4 µM
CCC(Sc1nnc2c(n1)[nH]c1ccccc12)C(=O)N1c2ccccc2Sc2ccccc21 (stereo not shown)	rep methyltransferase	enzyme activity, inhibitor		IC50	> 100 µM
CC1(C)O[C@@H]2C[C@H]3[C@@H]4C[C@H](F)C5=CC(=O)C=C[C@]5(C)[C@@]4(F)[C@@H](O)C[C@]3(C)[C@]2(C(=O)CO)O1	rep main protease	enzyme activity, inhibitor		IC50	69.1 µM
COc1ccc(OC)c(C(O)C(C)N)c1 (stereo not shown)	Alpha-1A adrenergic receptor (ADRA1A, Homo sapiens, UniProt P35348)	protein level, degrader, western blot		DC50	17.4 µM
O=C(O)c1cc(O)c(O)c(O)c1	rep main protease	enzyme activity, inhibitor	with preincubation	IC50	< 10 µM
CCC1CC(c2ccc(C(=O)O)cc2)=NN1c1ccc(C#N)c(Cl)c1 (stereo not shown)	rep methyltransferase	enzyme activity, inhibitor		IC50	0.42 µM
O=C(N1CCC2(CC1)C[C@H](CN1CCCCS1(=O)=O)CCO2)C1(c2ccccc2)CCCC1	Replicase polyprotein 1ab, helicase (rep, Severe acute respiratory syndrome coronavirus 2, UniProt P0DTD1)	ATPase activity, inhibitor		IC50	> 100 µM
Cc1c(O)cccc1C(=O)N[C@@H](CSc1ccccc1)[C@H](O)CN1C[C@H]2CCCC[C@H]2C[C@H]1C(=O)NC(C)(C)C	rep main protease	enzyme activity, inhibitor		IC50	28.8 µM
N#Cc1ccc(N2CCC(c3ccc(C(=O)O)cc3)=N2)cc1Cl	rep methyltransferase	enzyme activity, inhibitor		IC50	53.1 µM
